What was measured:
[1] = MRT (0 to 72 hrs) in Wistar rat lung at 15 mg/kg, po by HPLC analysis; assay type: ADME, organism-based
How it was run: (§1)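 Male Wistar rats (180 ± 20 g) received a single oral dose of 10, 15 or 30 mg/kg. Tissues were collected at 0, 0.5, 1, 2, 4, 6, 8, 12, 24, 48 and 72 h (n = 6 per point). Samples of 0.25 g were rinsed, then homogenized in saline (0.25 g/1 mL) and centrifuged at 10,000 × g. Supernatant was methanol-extracted, dried under nitrogen at 50 °C and reconstituted in methanol. Analysis was by C18 HPLC (acetonitrile 60% / water 40%, 1.0 mL/min).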

[2] = Cmax in Wistar rat kidney at 10 mg/kg, po by HPLC analysis; assay type: ADME, organism-based; parameters: dose 10 mg/kg, route oral
How it was run: (§2)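 Tissue distribution in male Wistar rats given oral 10, 15 or 30 mg/kg; heart, liver, spleen, lung, kidney and brain collected predose and 0.5–72 h post-dose (n = 6 per time). Tissue rinsed in saline, homogenised 0.25 g/1 mL saline, methanol extraction, dried under nitrogen, reconstituted in methanol. Analysis by reverse-phase C18 HPLC, acetonitrile/water 60:40, 1.0 mL/min, ambient temperature.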

[3] = Cmax in Wistar rat liver at 30 mg/kg, po by HPLC analysis; assay type: ADME, organism-based; parameters: dose 30 mg/kg, route oral; how it was run: as §2
[4] = Tmax in Wistar rat lung at 10 mg/kg, po by HPLC analysis; assay type: ADME, organism-based; how it was run: as §1
[5] = AUC (0 to 72 hrs) in Wistar rat brain at 15 mg/kg, po by HPLC analysis; assay type: ADME, organism-based; parameters: dose 15 mg/kg, time < 72 hr, route oral
How it was run: (§3)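 Wistar rats (180 ± 20 g) were dosed orally at 10, 15 or 30 mg/kg. Heart, liver, spleen, lung, kidney and brain were collected at 0–72 h (n = 6 per point). Tissue was rinsed, blotted and homogenized in saline (0.25 g/1 mL), then spun at 10,000 × g. Supernatant was methanol-extracted, dried under nitrogen at 50 °C, reconstituted in methanol and run on C18 HPLC (acetonitrile 60%/water 40%, 1.0 mL/min).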

[6] = Tmax in Wistar rat liver at 30 mg/kg, po by HPLC analysis; assay type: ADME, organism-based; how it was run: as §1
[7] = Half life in Wistar rat lung at 10 mg/kg, po by HPLC analysis; assay type: ADME, organism-based; how it was run: as §2
[8] = AUC (0 to 72 hrs) in Wistar rat lung at 15 mg/kg, po by HPLC analysis; assay type: ADME, organism-based; parameters: dose 15 mg/kg, time < 72 hr, route oral; how it was run: as §3
[9] = Cmax in Wistar rat heart at 10 mg/kg, po by HPLC analysis; assay type: ADME, organism-based; parameters: dose 10 mg/kg, route oral; how it was run: as §2
[10] = AUC (0 to infinity) in Wistar rat lung at 15 mg/kg, po by HPLC analysis; assay type: ADME, organism-based; parameters: dose 15 mg/kg, route oral, time infinity; how it was run: as §3
[11] = MRT (0 to 72 hrs) in Wistar rat lung at 30 mg/kg, po by HPLC analysis; assay type: ADME, organism-based; how it was run: as §1
[12] = AUC (0 to 72 hrs) in Wistar rat Heart at 30 mg/kg, po by HPLC analysis; assay type: ADME, organism-based; parameters: time < 72 hr, dose 30 mg/kg, route oral; how it was run: as §3
[13] = Half life in Wistar rat kidney at 15 mg/kg, po by HPLC analysis; assay type: ADME, organism-based; how it was run: as §2
[14] = MRT (0 to 72 hrs) in Wistar rat brain at 30 mg/kg, po by HPLC analysis; assay type: ADME, organism-based; how it was run: as §2
[15] = MRT (0 to 72 hrs) in Wistar rat kidney at 10 mg/kg, po by HPLC analysis; assay type: ADME, organism-based; how it was run: as §2
[16] = Tmax in Wistar rat lung at 30 mg/kg, po by HPLC analysis; assay type: ADME, organism-based; how it was run: as §1
[17] = Half life in Wistar rat liver at 30 mg/kg, po by HPLC analysis; assay type: ADME, organism-based; how it was run: as §2
[18] = Toxicity in ICR mouse assessed as mortality at 1875 mg/kg, ig after 2 weeks; assay type: organism-based; conditions: in vivo, po
Mus musculus = assay: Toxicity in ICR mouse assessed as change in body weight at 1200 mg/kg, po after 2 weeks; assay type: organism-based; conditions: in vivo, 336 h
[19] = Half life in Wistar rat brain at 30 mg/kg, po by HPLC analysis; assay type: ADME, organism-based; how it was run: as §2
[20] = Cmax in Wistar rat plasma at 15 mg/kg, po by HPLC analysis; assay type: ADME, organism-based; parameters: dose 15 mg/kg, route oral
Rattus norvegicus = assay: Antihypertensive activity in spontaneous hypertensive rat model assessed as reduction in mean blood pressure at 10 mg/kg, po after 4 hrs; assay type: functional
How it was run: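 Male SHRs (250 ± 20 g) were randomized, 6 per group. Compound was suspended in 0.5% sodium carboxymethyl cellulose and given orally; vehicle-only negative control. Mean blood pressure was calculated as (SBP − DBP)/3 + DBP from systolic and diastolic readings over the time course. Data are mean ± SD, with p < 0.05 taken as significant.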

[21] = Cmax in Wistar rat plasma at 10 mg/kg, po by HPLC analysis; assay type: ADME, organism-based; parameters: dose 10 mg/kg, route oral
[22] = MRT (0 to infinity) in Wistar rat liver at 10 mg/kg, po by HPLC analysis; assay type: ADME, organism-based; how it was run: as §1
[23] = Half life in Wistar rat kidney at 30 mg/kg, po by HPLC analysis; assay type: ADME, organism-based; how it was run: as §2
[24] = MRT (0 to infinity) in Wistar rat liver at 15 mg/kg, po by HPLC analysis; assay type: ADME, organism-based; how it was run: as §1
[25] = AUC (0 to 72 hrs) in Wistar rat plasma at 15 mg/kg, po by HPLC analysis; assay type: ADME, organism-based; parameters: dose 15 mg/kg, time < 72 hr, route oral
How it was run: (§4)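 Male Wistar rats (180 ± 20 g, n = 6 per group) got one oral dose. Heparinized blood was taken by retro-orbital puncture before dosing and at 0.5–72 h. Plasma was spun at 4000 × g, 4 °C, 10 min, spiked with internal standard and protein-precipitated with acetonitrile. Analysis was reverse-phase C18 HPLC (0.02 mol/L KH2PO4 55%/acetonitrile 45%, 1.0 mL/min). Calibration used 0.1–10 µg/mL, peak-height ratio, weighting concentration^-2.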

[26] = Cmax in Wistar rat brain at 30 mg/kg, po by HPLC analysis; assay type: ADME, organism-based; parameters: dose 30 mg/kg, route oral; how it was run: as §3
[27] = Cmax in Wistar rat spleen at 15 mg/kg, po by HPLC analysis; assay type: ADME, organism-based; parameters: dose 15 mg/kg, route oral; how it was run: as §2
[28] = MRT (0 to 72 hrs) in Wistar rat plasma at 30 mg/kg, po by HPLC analysis; assay type: ADME, organism-based
How it was run: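 Male Wistar rats (180 ± 20 g), 6 per dose group, each given a single oral dose. Blood was drawn by retro-orbital puncture into heparin at predose and at 0.5, 1, 2, 4, 6, 8, 12, 24, 48 and 72 h, then spun at 4000 × g and 4 °C. Plasma with internal standard was acetonitrile-precipitated, filtered and run on reverse-phase C18 HPLC (0.02 mol/L KH2PO4 55% / acetonitrile 45%, 1.0 mL/min). Calibration standards were 0.1–10 µg/mL, fitted by peak-height ratio with 1/conc² weighting.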

[29] = Tmax in Wistar rat lung at 15 mg/kg, po by HPLC analysis; assay type: ADME, organism-based; how it was run: as §1
[30] = Cmax in Wistar rat spleen at 10 mg/kg, po by HPLC analysis; assay type: ADME, organism-based; parameters: dose 10 mg/kg, route oral; how it was run: as §2
[31] = MRT (0 to infinity) in Wistar rat spleen at 15 mg/kg, po by HPLC analysis; assay type: ADME, organism-based; how it was run: as §1
[32] = MRT (0 to 72 hrs) in Wistar rat spleen at 10 mg/kg, po by HPLC analysis; assay type: ADME, organism-based; how it was run: as §1
[33] = AUC (0 to infinity) in Wistar rat plasma at 30 mg/kg, po by HPLC analysis; assay type: ADME, organism-based; parameters: dose 30 mg/kg, route oral, time infinity; how it was run: as §4

Question: What does the source list for CCCCC1=NC2(CCCC2)C(=O)N1Cc1ccc2c(ccn2-c2ccccc2-c2nnn[nH]2)c1?
Answer: MRT last [1]: 6.64 h; Cmax [2]: 180 ng/mL; Cmax [3]: 2000 ng/mL; Tmax [4]: 2 h; AUC(0-t) at 72 h [5]: 1180 ng·h/mL; Tmax [6]: 4 h; half-life [7]: 3.04 h; AUC(0-t) at 72 h [8]: 1350 ng·h/mL; Cmax [9]: 105 ng/mL; AUC(0-inf) [10]: 1350 ng·h/mL; MRT last [11]: 4.85 h; AUC(0-t) at 72 h [12]: 7360 ng·h/mL; half-life [13]: 22.6 h; MRT last [14]: 9.03 h; MRT last [15]: 21 h; Tmax [16]: 2 h; half-life [17]: 2.12 h; mortality at 336 h [18]: 60%; Activity (Mus musculus): Non-Toxic; half-life [19]: 2.99 h; Cmax [20]: 2950 ng/mL; Activity (Rattus norvegicus): 28.39 mmHg; Cmax [21]: 856 ng/mL; MRT inf [22]: 3.58 h; half-life [23]: 22.4 h; MRT inf [24]: 4.77 h; AUC(0-t) at 72 h [25]: 26500 ng·h/mL; Cmax [26]: 196 ng/mL; Cmax [27]: 2360 ng/mL; MRT last [28]: 12.9 h; Tmax [29]: 1 h; Cmax [30]: 348 ng/mL; MRT inf [31]: 13.1 h; MRT last [32]: 20.2 h; AUC(0-inf) [33]: 88800 ng·h/mL

— ChEMBL document CHEMBL3872205, “Design, synthesis and evaluation of novel potent angiotensin II receptor 1 antagonists” (Eur J Med Chem, 2016)
